# DSG3 Ab inh: human desmoglein-3 autoantibody binding inhibition. DSG3-coupled beads, scFv-anti-DSG3-GFP binding, flow cytometry; active compounds read low. binding (percent of control), % at 10 µM. 310,000 tested, 0.48% active;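 active = binding more than 3 SD below its plate's average and above zero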;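 also: hits lower antibody fragment binding to DSG3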
# Target sequence (P32926 whole entry, looked up, the tested form may be a part): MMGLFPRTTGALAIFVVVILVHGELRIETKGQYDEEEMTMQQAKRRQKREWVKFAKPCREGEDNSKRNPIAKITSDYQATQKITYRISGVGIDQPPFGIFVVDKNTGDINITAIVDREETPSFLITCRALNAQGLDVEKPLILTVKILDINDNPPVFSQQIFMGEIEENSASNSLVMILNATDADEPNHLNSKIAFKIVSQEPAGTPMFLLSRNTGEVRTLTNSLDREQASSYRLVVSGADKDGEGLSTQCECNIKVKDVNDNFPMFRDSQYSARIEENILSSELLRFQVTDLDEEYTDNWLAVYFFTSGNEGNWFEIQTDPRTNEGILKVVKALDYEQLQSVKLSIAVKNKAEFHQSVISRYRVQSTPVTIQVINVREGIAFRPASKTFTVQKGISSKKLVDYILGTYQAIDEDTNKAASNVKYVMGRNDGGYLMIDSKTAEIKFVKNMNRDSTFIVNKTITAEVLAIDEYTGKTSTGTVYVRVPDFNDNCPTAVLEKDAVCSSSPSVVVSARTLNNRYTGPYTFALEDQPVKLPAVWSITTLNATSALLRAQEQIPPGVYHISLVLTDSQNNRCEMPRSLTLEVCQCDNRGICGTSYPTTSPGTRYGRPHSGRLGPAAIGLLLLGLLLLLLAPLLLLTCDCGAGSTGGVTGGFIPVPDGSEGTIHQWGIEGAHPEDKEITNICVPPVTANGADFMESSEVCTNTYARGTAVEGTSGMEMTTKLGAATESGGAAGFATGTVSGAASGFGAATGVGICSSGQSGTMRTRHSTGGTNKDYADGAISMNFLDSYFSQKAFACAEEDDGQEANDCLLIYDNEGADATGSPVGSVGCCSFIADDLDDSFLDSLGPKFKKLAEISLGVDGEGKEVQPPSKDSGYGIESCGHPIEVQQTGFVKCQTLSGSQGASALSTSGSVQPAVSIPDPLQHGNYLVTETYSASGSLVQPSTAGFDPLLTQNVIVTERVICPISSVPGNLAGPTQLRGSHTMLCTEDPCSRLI
# Vif imaging: HIV Vif inhibition; HEK293T cells, Vif self-association by quenched fluorescence, imaging, 24 h; inhibition, % at 7.49 µM; 340,000 tested, 0.35% active; AID 602346; in the data active = inhibition above about 50%, passing the limit was not always enough
# Myeloid diff 2: compounds promoting myeloid differentiation; ER-HoxA9 myeloid progenitors, lysozyme-GFP differentiation, flow cytometry; calls only at 10 µM; 360,000 tested, 1% active; AID 624256;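 active = normalized GFP-positive differentiation at or above the plate's own cutoff, the solvent-only control mean plus 3 SD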;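 also: cells exposed to compound for four days before flow analysis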
# T cell HTS: T cell immune modulation candidate; 2C CD8+ T cell-vesicle binding, flow cytometry; active compounds read low; response (vesicle binding), % at 7 µM; 330,000 tested, 0.068% active; AID 2052;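 active = response, share of CD8 T cells binding vesicles, and their 90th percentile fluorescence all below set limits, cut at about 80% in these data, passing the limit was not always enough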;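 also: values below 100% mean blocked vesicle binding to the CD8+ T cells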
#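 Assay system – 2C mouse CD8+ T cells · Also added – QL9-loaded Drosophila micro-vesicles · Timing – Cell–vesicle co-incubation 1.5 h at 37 °C, staining 20 min on ice · Signal – flow cytometry of vesicle-bound cells · Measure – percent CD8+ FL2 mean versus row control · Controls – Peptide-free naked vesicles (low) and QL9 vesicles with 0.7% DMSO vehicle (high)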
# Numbers stand for hits; n = inactive; x = no result shown; + = active, no number. The list is not random: actives were taken first. Their share in the collection is about 1.7%.
SMILES,DSG3 Ab inh,Vif imaging,Myeloid diff 2,T cell HTS
O=S(=O)(c1ccccc1)N1CCN(c2cc(-c3ccccc3)nc3ncnn23)CC1,n,x,+,n
COc1ccc(Nc2ccccc2N)cc1,n,n,+,n
Cc1ccc(OCCNC(=O)c2ccccc2N)cc1,46,n,n,n
O/C(=C\c1nc2ccccc2nc1/C=C(\O)c1ccccc1)c1ccccc1,n,n,+,n
O=C(CSc1ccc(C(F)(F)F)cc1[N+](=O)[O-])Nc1ccc2ccccc2c1,n,n,n,n
Cc1[nH]c2ccccc2c1CCNC(=O)c1ccc2c(c1[N+](=O)[O-])C(=O)c1ccccc1C2=O,n,n,+,n
O=C(Nc1cccc(-c2nc3cccnc3s2)c1)c1ccco1,n,97,n,n
COc1ccc(C(=O)NN=C2CCCC2)cc1,n,n,+,n
Cn1nc(NC(=O)C2CCC2C(=O)O)c2c(F)cccc21 (stereo unspecified),n,n,n,n
O=C(/C=C/c1ccccc1)NC(=S)Nc1ccc(N2CCOCC2)cc1,76,n,n,n
O=C(c1cc2ccccc2o1)N1CCN(S(=O)(=O)c2ccc(F)c(F)c2F)CC1,n,n,n,n
Nc1ccc2cc3ccccc3cc2c1,n,n,+,x
CC(C)NC(=O)N(C)C[C@H]1Oc2ccc(NC(=O)NC3CCCCC3)cc2C(=O)N([C@H](C)CO)C[C@@H]1C,n,n,n,n
Nc1nc2c(c(=O)[nH]1)C(c1cccc3ccccc13)C1=C(N2)c2ccccc2C1=O (stereo unspecified),41,n,n,x
CCn1c(-c2ccc(C(C)(C)C)cc2)n[nH]c1=S,n,n,n,n
COc1cccc(CN2CCC2(C)C(=O)NCc2cccc(C(F)(F)F)c2)c1OC (stereo unspecified),x,x,n,x
COc1ccc(C2=NS(=O)(=O)N(C)C(C(=O)N3CCc4ccccc4C3)=C2)cc1OC,n,n,+,n
CCOn1c(=O)c(-c2ccc(F)cc2)[n+]([O-])c2ccccc21,n,n,n,n
COC(=O)c1ccccc1COn1c(=O)c(C)[n+]([O-])c2ccccc21,n,n,n,n
COc1cc(NC(=O)c2ccc(Br)cc2)c(OC)cc1NC(=O)c1ccccc1,n,n,n,n
Cc1cc(/C=N/NC(N)=S)c(C)n1-c1ccc(Br)cc1,n,n,n,n
N#CCSc1ccccc1NC(=O)CN1C(=O)C2CC=CCC2C1=O (stereo unspecified),n,n,+,x
Cc1ccc(-c2nnn(CC(=O)N(CC(=O)NC3CCCC3)c3cnc4ccccc4c3)n2)o1,n,n,+,n
C[C@H]1CCC(=O)N([C@H](CN=[N+]=[N-])Cc2ccccc2)CC1,n,59,n,n
CCC(C)n1c(-c2cccs2)nc2nc3ccccc3nc21 (stereo unspecified),n,68,n,n
SMILES,DSG3 Ab inh,Vif imaging,Myeloid diff 2,T cell HTS
CCCNC(=O)C1(C)CCCN(Cc2ccc3c(c2)OCO3)C1 (stereo unspecified),x,n,n,x
CCC/C(C#Cc1ccc(N(C)C)cc1)=C1/c2ccccc2C(=O)N1c1ccccc1,n,n,+,n
COc1cccc(OCc2cc(C(=O)N(C)C3CCOCC3)no2)c1,n,x,+,n
CSc1nc2ccc(NC(=O)c3cccs3)cc2s1,28,n,n,n
COc1ccc(C(C(=O)NC2CCCCC2)N(Cc2cccs2)C(=O)Cc2c[nH]c3ccccc23)cc1 (stereo unspecified),30,n,n,n
NS(=O)(=O)c1ccc(NC(=S)N2CCN(Cc3ccc(Cl)c(Cl)c3)CC2)cc1,x,n,n,n
O=c1c2nncn2c2cccnc2n1CCNc1ncc(C(F)(F)F)cc1Cl,n,n,n,n
CN(C)CCN1CCN(C2CN(Cc3cn(Cc4ccccc4)nn3)S(=O)(=O)C2)CC1 (stereo unspecified),x,x,n,x
COc1ccc(NC(=O)CSc2nnnn2Cc2ccccc2)cc1,64.6,n,n,n
COc1ccc(N2C[C@H](C)[C@@H](CC(=O)Nc3ccc(Br)cc3)C2=O)cc1,n,n,n,x
COc1cc(-c2cc(=O)c3c(O)c(OC)c(OC)c(O)c3o2)ccc1O,x,62,n,n
CCOC(=O)c1ccccc1NC(=O)CSc1nc2ccccc2c(=O)n1CCCN1CCOCC1,n,n,n,n
O=C(NCc1ccccc1Cl)[C@H]1CCCN1C(=O)[C@H]1CCCN1C(=O)c1cccc2ccccc12,x,x,n,x

# High-throughput results from PubChem.
